Laboratory results as given in ChEMBL document CHEMBL3632598, “Stereospecific inhibition of nitric oxide production in macrophage cells by flavanonols: Synthesis and the structure-activity relationship” (Bioorg Med Chem, 2015).
Where a name gives a salt, the structure may show the parent alone.

What was measured:
RAW264.7 [1] = experiment: Antiinflammatory activity in mouse RAW264.7 cells assessed as inhibition of LPS-induced nitric oxide production at 100 uM pre-incubated for 2 hrs before LPS stimulation for 16 hrs by Griess method; assay type: functional
In short: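 RAW 264.7 cells (1.6 × 10^6 cells/mL) in F-12 Ham medium with 10% FBS, glutamate and penicillin-streptomycin. Compounds were given as DMSO stock diluted 1:100 in medium, final 100 µM, and concentration was checked by UV absorbance. After 2 h at 37 °C, LPS was added to a final 100 ng/mL and cells were incubated 16 h. Aminoguanidine was the positive control; mean ± S.D., n = 3.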

[2] = Antioxidant activity assessed as DPPH radical scavenging activity after 30 mins by spectrophotometry; assay type: physicochemical
RAW264.7 [3] = experiment: Cytotoxicity against mouse RAW264.7 cells assessed as cell viability at 100 uM pre-incubated for 2 hrs before LPS stimulation for 16 hrs followed by 4 hrs incubation by alamar blue assay; assay type: cell-based; settings: raw264.7, 100 µM
In short: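 Viability was read on the RAW 264.7 cells left after supernatant removal in the LPS/NO assay (100 µM compound, 2 h pre-incubation, LPS 100 ng/mL for 16 h). AlamarBlue was added and plates were incubated 4 h at 37 °C. Absorbance was read at 570 nm (reference 655 nm).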

Structure (SMILES)	EC50 [2] [µM]	inhibition at 100 µM (RAW264.7 [1]) [%]	Activity (RAW264.7 [3])
O=C(O)c1cc(O)c(O)c(O)c1	10	–	–
O=C1c2c(O)cc(O)cc2O[C@@H](c2cccc(O)c2)[C@@H]1O	> 100	< 15	Non-toxic
O=C1c2c(O)cc(O)cc2O[C@@H](c2ccc(O)cc2O)[C@@H]1O	> 100	< 10	–
O=C1c2c(O)cc(O)cc2O[C@H](c2cc(O)cc(O)c2)[C@H]1O	> 100	< 10	–
O=C1c2c(O)cc(O)cc2O[C@@H](c2cc(O)cc(O)c2)[C@@H]1O	> 100	< 10	–
COc1cccc([C@H]2Oc3cc(O)cc(O)c3C(=O)[C@@H]2O)c1	> 100	< 10	–
COc1cccc([C@@H]2Oc3cc(O)cc(O)c3C(=O)[C@H]2O)c1	> 100	< 10	–
COc1ccc([C@@H]2Oc3cc(O)cc(O)c3C(=O)[C@H]2O)cc1	> 100	< 10	–
COc1cccc([C@H]2Oc3cc(O)cc(O)c3C(=O)[C@@H]2O)c1OC	> 100	< 10	–
COc1cccc([C@@H]2Oc3cc(O)cc(O)c3C(=O)[C@H]2O)c1OC	> 100	< 10	–
COc1ccc([C@H]2Oc3cc(O)cc(O)c3C(=O)[C@@H]2O)c(OC)c1	> 100	< 10	–
COc1ccc([C@@H]2Oc3cc(O)cc(O)c3C(=O)[C@H]2O)c(OC)c1	> 100	< 10	–
COc1ccc(OC)c([C@H]2Oc3cc(O)cc(O)c3C(=O)[C@@H]2O)c1	> 100	< 10	–
COc1ccc(OC)c([C@@H]2Oc3cc(O)cc(O)c3C(=O)[C@H]2O)c1	> 100	< 10	–
COc1cc(OC)cc([C@H]2Oc3cc(O)cc(O)c3C(=O)[C@@H]2O)c1	> 100	< 10	–
COc1cc(OC)cc([C@@H]2Oc3cc(O)cc(O)c3C(=O)[C@H]2O)c1	> 100	< 10	–
COc1ccc([C@H]2Oc3cc(O)cc(O)c3C(=O)[C@@H]2O)cc1	> 100	< 10	–
COc1ccccc1C1Oc2cc(O)cc(O)c2C(=O)C1O (racemic)	> 100	< 10	–
COc1cccc(OC)c1C1Oc2cc(O)cc(O)c2C(=O)C1O (racemic)	> 100	< 10	–
COc1ccc(C2Oc3cc(O)cc(O)c3C(=O)C2O)cc1OC (racemic)	> 100	< 10	–
O=C1c2c(O)cc(O)cc2O[C@H](c2ccc(O)cc2)[C@H]1O [DIHYDROKAEMPFEROL]	> 100	< 10	–
O=C1c2c(O)cc(O)cc2O[C@H](c2ccc(O)cc2O)[C@H]1O [DIHYDROMORIN]	> 100	< 10	–
N=C(N)NN [PIMAGEDINE HYDROCHLORIDE]	–	72	–
O=C1c2c(O)cc(O)cc2O[C@H](c2ccccc2)[C@H]1O [PINOBAKSIN]	> 100	< 10	–

The next lines start with results.

EC50 [2] [µM]	Structure (SMILES)	inhibition at 100 µM (RAW264.7 [1]) [%]	Activity (RAW264.7 [3])
> 100	O=C1c2c(O)cc(O)cc2O[C@@H](c2ccc(O)cc2)[C@@H]1O	< 10	–
12.6	O=C1c2c(O)cc(O)cc2O[C@@H](c2ccc(O)c(O)c2)[C@@H]1O	< 10	–
> 100	O=C1c2c(O)cc(O)cc2O[C@@H](c2ccccc2)[C@@H]1O	< 10	–
> 100	O=C1c2c(O)cc(O)cc2O[C@H](c2ccccc2O)[C@H]1O	40	Non-toxic
> 100	O=C1c2c(O)cc(O)cc2O[C@@H](c2ccccc2O)[C@@H]1O	< 15	Non-toxic
> 100	O=C1c2c(O)cc(O)cc2O[C@H](c2cccc(O)c2)[C@H]1O	35	Non-toxic
12.5	O=C1c2c(O)cc(O)cc2O[C@H](c2cccc(O)c2O)[C@H]1O	70	Non-toxic
13.2	O=C1c2c(O)cc(O)cc2O[C@@H](c2cccc(O)c2O)[C@@H]1O	45	Non-toxic
24.5	O=C1c2c(O)cc(O)cc2O[C@H](c2cc(O)ccc2O)[C@H]1O	30	Non-toxic
25.4	O=C1c2c(O)cc(O)cc2O[C@@H](c2cc(O)ccc2O)[C@@H]1O	< 15	Non-toxic
13.9	O=C1c2c(O)cc(O)cc2O[C@H](c2ccc(O)c(O)c2)[C@H]1O [(+)-TAXIFOLIN]	< 10	–
